Results reported in ChEMBL document CHEMBL1759902, “Synthesis and structure-activity relationship of N-(2-arylethyl) isoquinoline derivatives as human scavenger receptor CD36 antagonists” (Eur J Med Chem, 2011).
Active and inactive are the calls of the source. The rule behind the calls is not given here. Non-standard residues stand in square brackets, D forms with d. Residues, ends and D or L forms follow the SMILES beside them. dTrp(2-Me) = Cc1[nH]c2ccccc2c1C[C@@H](N)C(=O)O

Legend:
Platelet glycoprotein 4 [1] = biological target: T1, Platelet glycoprotein 4 (Homo sapiens, UniProt P16671); assay: Antagonist activity at human CD36-oxLDL binding at 10 ug/mL after 2 hrs by ELISA
T1 sequence (P16671 whole entry): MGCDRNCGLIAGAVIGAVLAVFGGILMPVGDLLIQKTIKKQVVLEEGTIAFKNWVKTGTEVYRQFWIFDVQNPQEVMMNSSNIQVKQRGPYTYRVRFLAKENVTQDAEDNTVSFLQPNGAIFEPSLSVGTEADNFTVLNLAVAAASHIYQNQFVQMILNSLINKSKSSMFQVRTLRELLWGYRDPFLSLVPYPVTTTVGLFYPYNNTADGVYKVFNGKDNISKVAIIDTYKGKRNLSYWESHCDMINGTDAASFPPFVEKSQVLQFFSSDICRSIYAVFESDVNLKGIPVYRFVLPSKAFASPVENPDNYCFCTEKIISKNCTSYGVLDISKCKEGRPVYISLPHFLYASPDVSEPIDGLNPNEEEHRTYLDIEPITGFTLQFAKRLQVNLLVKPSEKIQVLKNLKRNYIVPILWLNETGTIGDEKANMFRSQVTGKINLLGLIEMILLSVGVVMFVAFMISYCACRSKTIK

Platelet glycoprotein 4 [2] = biological target: T1, Platelet glycoprotein 4; assay: Antagonist activity at human CD36 expressed in insect Sf9 cells assessed as inhibition of DiL-acetylated LDL uptake at 10 ug/ml after 5 hrs by fluorometric analysis; type: functional
Outline: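 Sf9 cells in Grace's medium with 10% heat-inactivated FBS at 27 °C, plated at 6.0×10⁵ cells/well, infected 1 h with recombinant hCD36 or wild-type baculovirus, then refed. After two days, washed into Grace/0.5% BSA. Compound added from DMSO for 1 h at 27 °C, then DiI-AcLDL.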

Platelet glycoprotein 4 [3] = biological target: T1, Platelet glycoprotein 4; assay: Antagonist activity at human CD36-oxLDL binding after 2 hrs by ELISA
Outline: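 Plate wells coated with oxLDL at 4 °C for 8–12 h, washed with PBS and blocked in PBS/1% BSA for 1–2 h at 4 °C. His-tagged CD36 or vector control protein added for 1 h at 4 °C, then compound or hexarelin, incubated 2 h.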

Platelet glycoprotein 4 [4] = biological target: T1, Platelet glycoprotein 4; assay: Antagonist activity at human CD36-oxLDL binding at 10 uM after 2 hrs by ELISA

Structure (SMILES) | inhibition (Platelet glycoprotein 4 [1]) [%] | inhibition (Platelet glycoprotein 4 [2]) | IC50 (Platelet glycoprotein 4 [3]) [µM] | inhibition (Platelet glycoprotein 4 [4]) [%]
COc1ccc2cc[n+](CCc3ccc(F)cc3)cc2c1O | 29.6 |  |  | 
COc1ccc2cc[n+](CCc3ccccc3)cc2c1OC | < 10 |  |  | 
Oc1ccc2cc[n+](CCc3cccc(C(F)(F)F)c3)cc2c1 | 48.4 | Active | 3.39 | 
Oc1ccc2cc[n+](CCc3ccccc3)cc2c1 | < 10 |  |  | 
Cc1[nH]c2ccccc2c1C[C@@H](NC(=O)[C@@H](N)Cc1c[nH]cn1)C(=O)N[C@@H](C)C(=O)N[C@@H](Cc1c[nH]c2ccccc12)C(=O)N[C@H](Cc1ccccc1)C(=O)N[C@@H](CCCCN)C(N)=O (H-H[dTrp(2-Me)]AW[dF]K-NH2) |  |  |  | 37.6
COc1ccc2cc[n+](CCc3ccccc3)cc2c1O | 77.9 | Active | 0.633 | 
COc1ccc2cc[n+](CCc3ccc(Cl)cc3)cc2c1OC | 25.4 |  |  | 
COc1ccc2cc[n+](CCc3ccccc3C)cc2c1O | 11.5 |  |  | 
Oc1ccc2cc[n+](CCc3ccccc3F)cc2c1 | 21.7 |  |  | 
COc1ccc2cc[n+](CCc3ccccc3C)cc2c1OC | 46.6 | Active | 4.36 | 
COc1cc2c[n+](CCc3ccccc3C)c(O)cc2cc1O | < 10 |  |  | 
COc1ccc(CC[n+]2ccc3ccc(OC)c(O)c3c2)cc1 | < 10 |  |  | 

Second part, the compound after the results:

inhibition (Platelet glycoprotein 4 [1]) [%] | inhibition (Platelet glycoprotein 4 [2]) | IC50 (Platelet glycoprotein 4 [3]) [µM] | inhibition (Platelet glycoprotein 4 [4]) [%] | Structure (SMILES)
< 10 |  |  |  | COc1cc2cc[n+](CCc3cccc(C(F)(F)F)c3)cc2cc1OC
< 10 |  |  |  | COc1cc2cc[n+](CCc3ccc(Cl)cc3)cc2cc1OC
10 |  |  |  | COc1cc2cc[n+](CCc3ccccc3)cc2cc1OC
52.1 | Active | 6.9 |  | COc1ccc2cc[n+](CCc3cccc(F)c3)cc2c1OC
28.6 |  |  |  | COc1ccc(CC[n+]2ccc3cc(OC)c(OC)cc3c2)cc1
76.3 | Active |  |  | COc1ccc(CC[n+]2ccc3cc(O)c(OC)cc3c2)cc1
47.4 |  |  |  | COc1ccc2cc[n+](CCc3ccccc3)cc2c1
< 10 |  |  |  | COc1cc2c[n+](CCc3ccc(Cl)cc3)ccc2cc1O
31 |  |  |  | COc1cc2c[n+](CCc3ccccc3)ccc2cc1O
42.4 | Active | 5.99 |  | COc1cc2c[n+](CCc3ccc(F)cc3)ccc2cc1O
33.2 |  |  |  | COc1cc2c[n+](CCc3cccc(Cl)c3)c(O)cc2cc1O
28.7 |  |  |  | COc1ccc(CC[n+]2ccc3ccc(O)cc3c2)cc1
20.9 |  |  |  | COc1cc2cc[n+](CCc3cccc(F)c3)cc2cc1OC
33.6 |  |  |  | COc1cc2c[n+](CCc3cccc(Cl)c3)ccc2cc1O
< 10 |  |  |  | COc1cc2c[n+](CCc3cccc(F)c3)c(O)cc2cc1O
